One data set deals with Hepatitis C virus. As to the kind of experiment: Antiviral activity against Hepatitis C virus genotype 1b infected in human HuH5.2 cells after 72 hrs by luciferase reporter gene assay. The data set is classed as functional, cell-based, Hepacivirus hominis. Particulars: Hepatitis C virus, genotype 1b, Huh-5-2, 72 h. The procedure, abridged: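 Huh 5-2 cells with genotype 1b I389luc-ubi-neo/NS3-3'/5.1 subgenomic replicon, seeded 6 500 cells/well in DMEM/10% FCS without Geneticin, overnight 37 °C. Compound (DMSO stock diluted in medium) in 1:5 four-step or 1:2 eight-step series, 72 h. Cells PBS-washed, lysed 5 min, luciferase luminescence read, converted to % untreated control; EC50 from dose-response curve, mean of ≥2 independent experiments.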

Data set [1] is described as follows: Cytotoxicity against human HuH5.2 cells assessed as reduction in metabolic activity after 72 hrs by MTS assay. In kind it is toxicity, cell-based, Huh-5-2. Particulars: HuH5.2 cells. In a few lines: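 Run in parallel with the replicon assay: Huh 5-2 replicon cells, 6 500 cells/well, compound series for 72 h at 37 °C, 5% CO2. Medium then replaced with 5% MTS in phenol red-free medium for 1.5 h. Absorbance at 498 nm expressed as % untreated cells; CC50 from dose-response curve as 50% reduction in metabolic activity, mean of ≥2 experiments.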
A general note: Formazan colour is commonly taken as a measure of viable cells.

The nature of data set [2]: Selectivity index, ratio of CC50 for human HuH5.2 cells to EC50 for hepatitis C virus genotype 1b infected in human HuH5.2 cells. The data set is classed as toxicity, cell-based. Particulars: HuH5.2 cells, read-out: Ratio CC50/EC50. In a few lines:
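Ratio of CC50 (MTS metabolic read-out, 72 h) to EC50 (replicon luciferase read-out, 72 h), both measured in parallel on Huh 5-2 genotype 1b replicon cells.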

Data set [3] is described as follows: Inhibition of Hepatitis C virus genotype 1b (con1) full length C-terminal His-tagged NS3 helicase expressed in Escherichia coli Rosette(DE3) assessed as inhibition of 5'-Cy5/3'-IAbRQ-labeled DNA unwinding activity by molecular beacon assay. On the set-up: species or system Hepatitis C virus (isolate Con1). In a few lines:
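Molecular beacon unwinding assay: 25 mM MOPS pH 6.5, 1.25 mM MgCl2, 5% DMSO, 5 µg/ml BSA, 0.01% Tween20, 0.05 mM DTT, 5 nM fluorescent DNA substrate, 12.5 nM NS3h, 1 mM ATP.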

Data set [4] can be described thus: Inhibition of protease domain lacking Hepatitis C virus genotype 1b (con1) C-terminal His-tagged NS3 helicase ATP hydrolysis activity using ATP as substrate preincubated followed by substrate addition measured after 15 mins in presence of poly U RNA by malachite green-based assay. On the set-up: species or system Hepatitis C virus (isolate Con1).
A short description of data set [5]: Inhibition of Cy5-labeled dT15 DNA binding to Hepatitis C virus genotype 1b (con1) NS3 helicase DNA by fluorescence polarization assay. On the set-up: species or system Hepatitis C virus (isolate Con1). In a few lines:
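Displacement of NS3h from a DNA oligonucleotide, 15 nM NS3h in 25 mM MOPS pH 7.5, 1.25 mM MgCl2, 0.0025 mg/ml BSA, 0.005% Tween20, 0.025 mM DTT.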
(Fluorescence polarisation rises when a labelled molecule tumbles more slowly, as on binding a larger partner.)

The nature of data set [6]: Inhibition of protease domain lacking Hepatitis C virus genotype 1b (con1) C-terminal His-tagged NS3 helicase ATP hydrolysis activity using ATP as substrate preincubated followed by substrate addition measured after 15 mins in absence of poly U RNA by malachite green-based assay. On the set-up: species or system Hepatitis C virus (isolate Con1).

Structures are written as SMILES. pEC50, pIC50: −log10 of the molar value. A value given as a limit tells only on which side of the number the result lay.

In the data set on Hepatitis C virus, `O=C(NNc1ncnc2sc3ccccc3c12)c1cnccn1` gave a pEC50 of 7.14. This compound also had an EC90 in the data set with Hepatitis C virus of 0.192 µM. Further, the CC50 at 72 h in data set [1] is 1.34 µM. Further, the selectivity ratio in data set [2] was determined as 18.5. Moreover, the figures for the pIC50 in data set [3], in data set [4] and in data set [5] were less than 3.00, less than 3.00 and 3.02, respectively.
For the compound `C/C(=N\Nc1ncnc2sc3c(c12)CCCC3)c1ccccc1O`, the pEC50 in the data set on Hepatitis C virus was 5.59. This compound had an EC90 with Hepatitis C virus of 20.1 µM. Further, in data set [1], the half-maximal cytotoxic concentration (CC50) at 72 h was 154 µM. Besides, the selectivity ratio in data set [2] came out at 59.2. In addition, the pIC50 in data set [3] was less than 3.00; in data set [4], 3.11; in data set [6] it was 3.12; in data set [5] it was less than 3.00.
As to `O=S(=O)(NNc1ncnc2sc3c(c12)CCCC3)c1ccccn1`, in the data set on Hepatitis C virus, the pEC50 is 4.37. The compound also yielded an EC90 in the data set with Hepatitis C virus of 83.2 µM. Moreover, the CC50 at 72 h in data set [1] was determined as 145 µM. Also, the selectivity ratio in data set [2] came to 3.4. The negative-log IC50 (pIC50) was less than 3.00 in data set [3], less than 3.00 in data set [4] and 3.17 in data set [5].
`O=C(NNc1ncnc2sc3c(c12)CCC3)c1ccccc1O` gave a negative logarithm of the EC50 (pEC50) with Hepatitis C virus of 6.66. In the data set with Hepatitis C virus, this compound had an EC90 of 0.352 µM. Besides, the CC50 at 72 h in data set [1] stood at 119 µM. Moreover, in data set [2], the selectivity ratio was 538. Further, the negative logarithm of the IC50 (pIC50) was 3.60 in data set [3], 3.48 in data set [4], less than 3.00 in data set [6] and less than 3.00 in data set [5].
With `Cc1ccc2nc(-c3ccc4nc(-c5ccc(N)cc5)sc4c3)sc2c1S(=O)(=O)O`, the pIC50 in data set [3] is 5.00; in data set [4], 4.40; in data set [6], less than 3.70; in data set [5], 4.34.
With `C/C(=N\Nc1ncnc2sc3ccccc3c12)c1ccccc1O`, the pEC50 with Hepatitis C virus was 7.06. In the data set on Hepatitis C virus, this compound registered an EC90 of 0.421 µM. The CC50 at 72 h in data set [1] came out at 11.5 µM. The selectivity ratio in data set [2] came out at 134. Also, the negative logarithm of the IC50 (pIC50) was less than 3.00 in data set [3], less than 3.00 in data set [4] and 3.08 in data set [5].
With `O=C(O)C1=CC(=C(c2ccc(O)c(C(=O)O)c2)c2ccc(O)c(C(=O)O)c2)C=CC1=O` [AURINTRICARBOXYLIC ACID], the negative-log IC50 (pIC50) in data set [3] was 6.52; in data set [4], 5.29; in data set [6] it was 5.48; in data set [5] it was 5.70.

As usually defined, the pEC50 is the negative decadic logarithm of the EC50, by convention in mol/L. Read a high pEC50 as a small EC50. Broadly, the EC90 is the point of the concentration-response curve where the effect stands at 90%. Read a high EC90 as weaker potency. The CC50 is the concentration at which the toxic effect on the cells reaches its halfway point. What is called pIC50 is −log10 of the IC50, conventionally taken in molar units.
